Structures are written as SMILES. Active and inactive are the calls of the source. The calls are words filed in the database; no cut-off is given here. Some results are limits rather than exact numbers.

The values below come from ChEMBL document CHEMBL1155789, “Design, synthesis, and evaluation of 3C protease inhibitors as anti-enterovirus 71 agents” (Bioorg Med Chem, 2008).

Data set [1] in a line: Inhibition of Human enterovirus 71 TW/2231/98 recombinant protease 3C expressed in Escherichia coli JM109 competent cells. Details: species or system Enterovirus A71. An outline of the steps:
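His-tagged EV71 3C protease expressed in E. coli […] and purified on Ni–NTA. Fluorescence read at 538 nm with excitation at 355 nm. Initial velocities over the first 5 min were plotted against inhibitor concentration and fitted to a hyperbolic activity equation to give IC50.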

For data set [2], the system named is Enterovirus A71. Put plainly: Antiviral activity against Human enterovirus 71 in human rhabdomyosarcoma cells assessed as virus-induced cell death after 72 hrs. The class given is functional, organism-based. Conditions: Enterovirus A. An outline of the steps:
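RD cells seeded at 1.1×10^5 cells/mL in DMEM with 10% FBS, grown 24-30 h at 37 °C to about 90% confluence. Virus (100 TCID50) mixed with test compound was adsorbed 1 h at 35 °C, then overlaid with DMEM, 2% FBS, 0.1% DMSO for 72 h at 35 °C. Formaldehyde fixation, crystal violet stain, A570. EC50 is 50% reduction of virus-induced cell death versus virus control. Triplicate, at least twice.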

Data set [3] has as its system RD. Description: Cytotoxicity against human RD cells. The class given is cell-based.
A short description of data set [4]: (§1) Inhibition of Human enterovirus 71 TW/2231/98 recombinant protease 3C expressed in Escherichia coli JM109 competent cells by time dependent assay. Further details: species or system Enterovirus A71. The essentials: (§2)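 Time-dependent inactivation: 0.5 μM 3C protease incubated with 1–10 μM inhibitor in the fluorogenic peptide assay (10 mM MES pH 6.5, 25 °C). Activity loss versus incubation time was fitted to a single exponential to give kobs. Half-life (ln2/kobs) was replotted against reciprocal inhibitor concentration to give kinact and Ki.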

Data set [5] has as its system Enterovirus A71. The description is as §1. An outline of the steps:
as §2

The nature of data set [6]: Selectivity index, ratio of CC50 for human RD cells to EC50 for Human enterovirus 71. Conditions: for selectivity ratio: RD cells, read-out: Ratio CC50/EC50. The class given is toxicity, cell-based.
The test system of data set [7] is RD. Put plainly: Inhibition of Human enterovirus 71 TW/2231/98 recombinant protease 3C in human RD cells at 0.01 to 1 uM after 48 hrs by Western blotting. In kind it is cell-based. The conditions noted are these: Enterovirus A71. The essentials: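 Confluent RD cells in DMEM with 10% fetal calf serum were infected with EV71 TW/2231/98 at MOI 0.01 with or without compound at 0.01–1 μM. After 48 h, total lysates were run on 12% SDS–PAGE and blotted with mouse monoclonal anti-3C and anti-β-actin antibodies. Detection used an HRP anti-mouse secondary (1:2000) and ECL.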
(In western blotting, separated proteins are transferred to a membrane and probed.)

In data set [8] the test system is Echovirus E6. Description: Antiviral activity against Human echovirus 6. In kind it is functional, organism-based. The conditions noted are these: Enterovirus B.
Data set [9] has as its system Echovirus E9. Put plainly: Antiviral activity against Human echovirus 9. The class given is functional, organism-based. The conditions noted are these: Enterovirus B.

Turning to `CCOC(=O)/C=C/[C@H](C[C@@H]1CCNC1=O)NC(=O)[C@H](Cc1ccccc1)NC(=O)/C=C/c1ccccc1`, in [1], the 50% inhibitory concentration (IC50) (usually the concentration that gives 50% inhibition) was 10000 nM. For the same compound, the EC50 – broadly, the concentration giving half of the maximal effect – in [2] worked out at 1300 nM. Besides, in data set [3], the cytotoxic concentration (CC50) (as a rule, the concentration at which the toxic effect on the cells reaches its halfway point) is 8000 nM.
On to `CCOC(=O)/C=C/[C@H](C[C@@H]1CCNC1=O)NC(=O)[C@H](Cc1ccccc1)NC(=O)/C=C/c1ccc(N(C)C)cc1`, for which the IC50 in data set [1] came out at 8200 nM. For the same compound, the Ki in data set [4] is 2600 nM. In addition, the Kinact in [5] was 0.077 min⁻¹. Also, in data set [2], the 50% effective concentration (EC50) came to 2900 nM. The same compound had a CC50 in [3] of 21400 nM.
In the case of `O=C[C@H](C[C@@H]1CCNC1=O)NC(=O)[C@H](Cc1ccccc1)NC(=O)/C=C/c1ccc(Cl)cc1F`, the IC50 in data set [1] was under 500 nM. Further, in [2], the EC50 was 7 nM. Besides, the half-maximal cytotoxic concentration (CC50) in [3] was found to be 5100 nM. Also, the “Ratio CC50/EC50” value in data set [6] (rd) is reported as 714.
`O=C[C@H](C[C@@H]1CCNC1=O)NC(=O)[C@H](Cc1ccccc1)NC(=O)/C=C/c1ccc2c(c1)OCO2`: the IC50 in data set [1] was under 500 nM. For the same compound, the EC50 in [2] amounted to 160 nM. For the same compound, the CC50 in [3] is over 25000 nM.
As to `CCOC(=O)/C=C/[C@H](C[C@@H]1CCNC1=O)NC(=O)[C@H](Cc1ccccc1)NC(=O)OC(C)(C)C`, the IC50 in data set [1] was over 20000 nM. Further, the EC50 in [2] is over 20000 nM.
Regarding `CCOC(=O)/C=C/[C@H](C[C@@H]1CCNC1=O)NC(=O)[C@H](Cc1ccccc1)NC(=O)/C=C/c1ccc2c(c1)OCO2`, the 50% inhibitory concentration (IC50) in data set [1] came to 10600 nM. Also, the EC50 in [2] worked out at 1800 nM. Besides, the half-maximal cytotoxic concentration (CC50) in data set [3] was over 25000 nM.
The matching figures for `Cc1cc(/C=C/C(=O)N[C@@H](Cc2ccccc2)C(=O)N[C@H](C=O)C[C@@H]2CCNC2=O)no1`: under 500 nM, 940 nM and over 25000 nM.
As to `Cc1ccc(/C=C/C(=O)N[C@@H](Cc2ccccc2)C(=O)N[C@H](C=O)C[C@@H]2CCNC2=O)cc1`, the IC50 in data set [1] was under 500 nM. The EC50 in data set [2] amounted to 26 nM. Besides, in data set [3], the CC50 was over 25000 nM. Moreover, the selectivity ratio in data set [6] is over 1000. Moreover, the outcome in data set [7] was Active.
Consider `O=C[C@H](C[C@@H]1CCNC1=O)NC(=O)[C@H](Cc1ccccc1)NC(=O)/C=C/c1ccccc1`, for which, in data set [1], the IC50 is under 500 nM. Moreover, the concentration giving a half-maximal response (EC50) in data set [2] was 96 nM. The CC50 in data set [3] is over 25000 nM.
On to `CN(C)c1ccc(/C=C/C(=O)N[C@@H](Cc2ccccc2)C(=O)N[C@H](C=O)C[C@@H]2CCNC2=O)cc1`, for which the concentration for half-maximal inhibition (IC50) in [1] is under 500 nM. Besides, the EC50 in [2] stood at 18 nM. Also, in data set [3], the CC50 was over 25000 nM. Moreover, in data set [6], the selectivity ratio is over 1000.
Consider `O=C[C@H](C[C@@H]1CCNC1=O)NC(=O)[C@H](Cc1ccccc1)NC(=O)OCc1ccccc1`, for which the IC50 in [1] is under 500 nM. The EC50 in data set [2] worked out at 31 nM. In data set [3], this compound came in with a cytotoxic concentration (CC50) of 23600 nM.
For `CCOC(=O)/C=C/[C@H](C[C@@H]1CCNC1=O)NC(=O)[C@@H](CC(=O)[C@@H](NC(=O)c1cc(C)on1)C(C)C)Cc1ccc(F)cc1` [RUPINTRIVIR], the EC50 in data set [8] is 43 nM; in data set [9] it was 15 nM.
